# Data published in ChEMBL document CHEMBL1127445, “Structure-activity study of 5-substituted 1-carbobenzoxy-2-iminohydantoins as potential anticonvulsant agents” (J Med Chem, 1994).
# Active and inactive are the calls of the source. The rule behind the calls is not given here.
# Tests used:
# Mus musculus [1] = assay: Tested for the ability to protect against maximal electroshock seizure test; Activity at 300 mg/kg, but ED50 cannot be estimated; format: functional, organism-based; set-up: dose 300 mg/kg
# Method in brief: (§1)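 Adult male Swiss Webster mice (20–25 g) received drug ip (10 mL/kg) in normal saline or as a 1% CMC suspension. At least three dose groups of 4–8 mice were used, tested at 0.5 h. Maximal electroshock used a 50 mA current. ED50 is in mg/kg; time of peak effect was not determined; doses went up to 300 mg/kg.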
# Mus musculus [2] = assay: Tested for the ability to protect against subcutaneous pentylenetetrazole seizure test; NA= Not active up to 300 mg/kg; format: functional, organism-based; set-up: dose 300 mg/kg
# Method in brief: (§2)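 Male Swiss Webster mice (20–25 g) were dosed ip (10 mL/kg; saline or 1% CMC suspension), with ≥3 groups of 4–8 mice. At 0.5 h, pentylenetetrazole 85 mg/kg was given sc into the neck fold, and mice were watched for 30 min. Protection meant absence of clonic spasms lasting ≥5 s. ED50 is in mg/kg; doses went up to 300 mg/kg.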
# Mus musculus [3] = species: Mus musculus; assay: Tested for the ability to protect against maximal electroshock seizure test; format: functional; method in brief: as §1
# Mus musculus [4] = assay: Intraperitoneal anticonvulsant activity in the maximal electroshock seizure test expressed as median effective dose in phase II trial in mice; details: ip
# Mus musculus [5] = assay: Anticonvulsant activity in the in the subcutaneous pentylenetetrazole seizure test in the mice; format: functional; details: sc
# Method in brief: (§3)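 Phase II quantification in mice was run by the NIH ADD Program. Compounds were given ip, and ED50 (mg/kg) was read at the time of peak effect. The protective index is TD50 (rotorod ataxia) divided by ED50 in the MES or scMET test.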
# [6] = Tested for median toxic dose in rotarod ataxia test for neurological toxicity in mice; format: organism-based; details: mouse, in vivo
# Method in brief: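 Neurotoxicity was measured in mice by the NIH ADD Program using the rotorod ataxia test. Drug was given ip, and the median toxic dose (mg/kg) was measured at the time of peak deficit.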
# Mus musculus [7] = assay: Tested for the ability to protect against subcutaneous pentylenetetrazole seizure test; format: functional; details: sc; method in brief: as §2
# Mus musculus [8] = assay: Anticonvulsant activity of the substance upon subcutaneous administration in pentylenetetrazole seizure test in mice; format: functional; details: ip, in the assay text read “upon intraperitoneal administration” for “upon subcutaneous administration”; method in brief: as §3
# [9] = Protective index is the ratio between TD50 and ED50 values in subcutaneous pentylenetetrazole seizure test (scMET); format: functional; method in brief: as §3
# [10] = Protective index is the ratio between TD50 and ED50 values in maximal electroshock seizure test (MES); format: functional; method in brief: as §3
# Mus musculus [11] = assay: Tested for the ability to protect against maximal electroshock seizure test; NA= Not active up to 300 mg/kg; format: functional, organism-based; set-up: dose 300 mg/kg; method in brief: as §1
# Mus musculus [12] = assay: Tested for the ability to protect against subcutaneous pentylenetetrazole seizure test; Previously tested; format: functional; details: sc
# Mus musculus [13] = assay: Tested for the ability to protect against subcutaneous pentylenetetrazole seizure test; Activity at 300 mg/kg but ED50 cannot be estimated; format: functional, organism-based; set-up: dose 300 mg/kg; method in brief: as §2
# Mus musculus [14] = assay: Tested for the ability to protect against subcutaneous pentylenetetrazole seizure test; Activity at 300 mg/kg but ED50 can not be estimated; format: functional, organism-based; set-up: dose 300 mg/kg; method in brief: as §2
# Mus musculus [15] = assay: Anticonvulsant activity of the substance upon subcutaneous administration in pentylenetetrazole seizure test in mice; NA= Not active; format: functional, organism-based
compound,measurement,setting,value
NC1=NC(=O)CN1C(=O)OCc1ccccc1,ED50,Mus musculus [1],Activity
same,ED50,Mus musculus [2],inactive
C[C@H]1C(=O)N=C(N)N1C(=O)OCc1ccccc1,ED50,Mus musculus [3],171 mg/kg
same,ED50,Mus musculus [2],inactive
CC[C@H]1C(=O)N=C(N)N1C(=O)OCc1ccccc1,ED50,Mus musculus [3],69.2 mg/kg
same,ED50,Mus musculus [4],99.5 mg/kg
same,ED50,Mus musculus [5],< 500 mg/kg
same,TD50,[6],< 500 mg/kg
same,ED50,Mus musculus [7],223 mg/kg
C=CC[C@H]1C(=O)N=C(N)N1C(=O)OCc1ccccc1,ED50,Mus musculus [3],53.3 mg/kg
same,ED50,Mus musculus [7],193 mg/kg
CCC[C@H]1C(=O)N=C(N)N1C(=O)OCc1ccccc1,ED50,Mus musculus [8],141 mg/kg
same,ED50,Mus musculus [3],53.3 mg/kg
same,ED50,Mus musculus [4],80.2 mg/kg
same,PI,[9],1.3
same,PI,[10],2.3
same,TD50,[6],188 mg/kg
same,ED50,Mus musculus [7],141 mg/kg
CCC(C)[C@H]1C(=O)N=C(N)N1C(=O)OCc1ccccc1 (stereo partly drawn),ED50,Mus musculus [3],74.4 mg/kg
same,ED50,Mus musculus [7],176 mg/kg
NC(=O)CC[C@H]1C(=O)N=C(N)N1C(=O)OCc1ccccc1,ED50,Mus musculus [11],inactive
same,ED50,Mus musculus [2],inactive
CSCC[C@H]1C(=O)N=C(N)N1C(=O)OCc1ccccc1,ED50,Mus musculus [11],inactive
same,ED50,Mus musculus [2],inactive
NC1=NC(=O)[C@H](Cc2ccccc2)N1C(=O)OCc1ccccc1,ED50,Mus musculus [11],inactive
same,ED50,Mus musculus [12],> 1000 mg/kg
CC(C)C[C@H]1C(=O)N=C(N)N1C(=O)OCc1ccccc1,ED50,Mus musculus [12],141 mg/kg
same,ED50,Mus musculus [4],98.6 mg/kg
same,PI,[9],2.5
same,PI,[10],3.5
CCC[C@@H]1C(=O)N=C(N)N1C(=O)OCc1ccccc1,ED50,Mus musculus [11],inactive
same,ED50,Mus musculus [7],374 mg/kg
CC1(C)C(=O)N=C(N)N1C(=O)OCc1ccccc1,ED50,Mus musculus [3],228 mg/kg
same,ED50,Mus musculus [2],inactive
NC1=NC(=O)[C@H](Cc2c[nH]c3ccccc23)N1C(=O)OCc1ccccc1,ED50,Mus musculus [11],inactive
same,ED50,Mus musculus [13],Activity
CCCC[C@H]1C(=O)N=C(N)N1C(=O)OCc1ccccc1,ED50,Mus musculus [14],Activity
same,ED50,Mus musculus [3],> 1000 mg/kg
O=C1NC(=O)C(c2ccccc2)(c2ccccc2)N1,ED50,Mus musculus [15],inactive
NC1=NC(=O)[C@H](CSCc2ccccc2)N1C(=O)OCc1ccccc1,ED50,Mus musculus [11],inactive
same,ED50,Mus musculus [2],inactive
CC(C)[C@H]1C(=O)N=C(N)N1C(=O)OCc1ccccc1,ED50,Mus musculus [14],Activity
same,ED50,Mus musculus [3],51.9 mg/kg
